Calls of active or inactive are those of the source. The calls are words filed in the database; no cut-off is given here.
Tests used:
[1] = Genotoxicity in Salmonella typhimurium TA1535 harboring pSK1002 assessed as umu gene induction at 0.0005 mg/ml in presence of Sprague-Dawley rat liver S9 fraction after by SOS/umu assay relative to control; format: toxicity, organism-based; conditions: salmonella enterica subsp. enterica serovar typhimurium, read-out: FC
[2] = Genotoxicity in Salmonella typhimurium TA1535 harboring pSK1002 assessed as umu gene induction at 0.0002 mg/ml in absence of Sprague-Dawley rat liver S9 fraction after by SOS/umu assay relative to control; format: toxicity, organism-based; conditions: salmonella enterica subsp. enterica serovar typhimurium, read-out: FC
[3] = Genotoxicity in Salmonella typhimurium TA1535 harboring pSK1002 assessed as survival at 0.002 mg/ml in presence of Sprague-Dawley rat liver S9 fraction after by SOS/umu assay relative to control; format: toxicity, organism-based; conditions: salmonella enterica subsp. enterica serovar typhimurium, read-out: Survival
[4] = Genotoxicity in Salmonella typhimurium TA1535 harboring pSK1002 assessed as survival at 0.004 mg/ml in presence of Sprague-Dawley rat liver S9 fraction after by SOS/umu assay relative to control; format: toxicity, organism-based; conditions: salmonella enterica subsp. enterica serovar typhimurium, read-out: Survival
[5] = Genotoxicity in Salmonella typhimurium TA1535 harboring pSK1002 assessed as umu gene induction at 0.001 mg/ml in absence of Sprague-Dawley rat liver S9 fraction after by SOS/umu assay relative to control; format: toxicity, organism-based; conditions: salmonella enterica subsp. enterica serovar typhimurium, read-out: FC
[6] = Genotoxicity in Salmonella typhimurium TA1535 harboring pSK1002 assessed as umu gene induction at 0.016 mg/ml in absence of Sprague-Dawley rat liver S9 fraction after by SOS/umu assay relative to control; format: toxicity, organism-based; conditions: salmonella enterica subsp. enterica serovar typhimurium, read-out: FC
[7] = Genotoxicity in Salmonella typhimurium TA1535 harboring pSK1002 assessed as survival at 0.002 mg/ml in absence of Sprague-Dawley rat liver S9 fraction after by SOS/umu assay relative to control; format: toxicity, organism-based; conditions: salmonella enterica subsp. enterica serovar typhimurium, read-out: Survival
[8] = Genotoxicity in Salmonella typhimurium TA1535 harboring pSK1002 assessed as umu gene induction at 0.008 mg/ml in absence of Sprague-Dawley rat liver S9 fraction after by SOS/umu assay relative to control; format: toxicity, organism-based; conditions: salmonella enterica subsp. enterica serovar typhimurium, read-out: FC
[9] = Genotoxicity in Salmonella typhimurium TA1535 harboring pSK1002 assessed as survival at 0.008 mg/ml in absence of Sprague-Dawley rat liver S9 fraction after by SOS/umu assay relative to control; format: toxicity, organism-based; conditions: salmonella enterica subsp. enterica serovar typhimurium, read-out: Survival
[10] = Genotoxicity in Salmonella typhimurium TA1535 harboring pSK1002 assessed as survival at 0.016 mg/ml in absence of Sprague-Dawley rat liver S9 fraction after by SOS/umu assay relative to control; format: toxicity, organism-based; conditions: salmonella enterica subsp. enterica serovar typhimurium, read-out: Survival
[11] = Genotoxicity in Salmonella typhimurium TA1535 harboring pSK1002 assessed as umu gene induction at 0.004 mg/ml in absence of Sprague-Dawley rat liver S9 fraction after by SOS/umu assay relative to control; format: toxicity, organism-based; conditions: salmonella enterica subsp. enterica serovar typhimurium, read-out: FC
[12] = Solubility of the compound in DSPC:cholesterol:DSPE-PEG2000-Mal:DOPE-Rho lipid mixture at 250 uM; format: physicochemical
Summary of the method: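 Compound added at 250 µM drug to the initial liposome lipid mixture (10 mM total lipid); precipitation and UV-visible absorbance above 300 nm assessed after encapsulation, removal of unencapsulated material and extraction with 1% w/v SDS in RPMI-A.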

[13] = Genotoxicity in Salmonella typhimurium TA1535 harboring pSK1002 assessed as survival at 0.008 mg/ml in presence of Sprague-Dawley rat liver S9 fraction after by SOS/umu assay relative to control; format: toxicity, organism-based; conditions: salmonella enterica subsp. enterica serovar typhimurium, read-out: Survival
[14] = Genotoxicity in Salmonella typhimurium TA1535 harboring pSK1002 assessed as survival at 0.0005 mg/ml in presence of Sprague-Dawley rat liver S9 fraction after by SOS/umu assay relative to control; format: toxicity, organism-based; conditions: salmonella enterica subsp. enterica serovar typhimurium, read-out: Survival
[15] = Genotoxicity in Salmonella typhimurium TA1535 harboring pSK1002 assessed as umu gene induction at 0.002 mg/ml in absence of Sprague-Dawley rat liver S9 fraction after by SOS/umu assay relative to control; format: toxicity, organism-based; conditions: salmonella enterica subsp. enterica serovar typhimurium, read-out: FC
[16] = Genotoxicity in Salmonella typhimurium TA1535 harboring pSK1002 assessed as survival at 0.001 mg/ml in presence of Sprague-Dawley rat liver S9 fraction after by SOS/umu assay relative to control; format: toxicity, organism-based; conditions: salmonella enterica subsp. enterica serovar typhimurium, read-out: Survival
[17] = Genotoxicity in Salmonella typhimurium TA1535 harboring pSK1002 assessed as umu gene induction at 0.001 mg/ml in presence of Sprague-Dawley rat liver S9 fraction after by SOS/umu assay relative to control; format: toxicity, organism-based; conditions: salmonella enterica subsp. enterica serovar typhimurium, read-out: FC
Plasmodium falciparum [18] = test: Antiplasmodial activity against chloroquine-sensitive Plasmodium falciparum 3D7 by [3H]-hypoxanthine incorporation assay; format: functional, organism-based; conditions: Plasmodium falciparum, 3D7
Summary of the method: (§1)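 Blood-stage P. falciparum 3D7 and FCR-3 were tested by a modified [3H]-hypoxanthine incorporation assay. Chloroquine was the reference in all runs.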

[19] = Genotoxicity in Salmonella typhimurium TA1535 harboring pSK1002 assessed as survival at 0.004 mg/ml in absence of Sprague-Dawley rat liver S9 fraction after by SOS/umu assay relative to control; format: toxicity, organism-based; conditions: salmonella enterica subsp. enterica serovar typhimurium, read-out: Survival
[20] = Cytotoxicity against human HepG2A16 cells by MTT assay; format: cell-based; conditions: HepG2A16 cells
Summary of the method: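 MTT viability assay on HepG2-A16 cells, giving CC50 values.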

[21] = Genotoxicity in Salmonella typhimurium TA1535 harboring pSK1002 assessed as umu gene induction at 0.004 mg/ml in presence of Sprague-Dawley rat liver S9 fraction after by SOS/umu assay relative to control; format: toxicity, organism-based; conditions: salmonella enterica subsp. enterica serovar typhimurium, read-out: FC
[22] = Genotoxicity in Salmonella typhimurium TA1535 harboring pSK1002 assessed as umu gene induction at 0.0005 mg/ml in absence of Sprague-Dawley rat liver S9 fraction after by SOS/umu assay relative to control; format: toxicity, organism-based; conditions: salmonella enterica subsp. enterica serovar typhimurium, read-out: FC
[23] = Genotoxicity in Salmonella typhimurium TA1535 harboring pSK1002 assessed as survival at 0.016 mg/ml in presence of Sprague-Dawley rat liver S9 fraction after by SOS/umu assay relative to control; format: toxicity, organism-based; conditions: salmonella enterica subsp. enterica serovar typhimurium, read-out: Survival
[24] = Genotoxicity in Salmonella typhimurium TA1535 harboring pSK1002 assessed as umu gene induction at 0.002 mg/ml in presence of Sprague-Dawley rat liver S9 fraction after by SOS/umu assay relative to control; format: toxicity, organism-based; conditions: salmonella enterica subsp. enterica serovar typhimurium, read-out: FC
[25] = Genotoxicity in Salmonella typhimurium TA1535 harboring pSK1002 assessed as survival at 0.0002 mg/ml in presence of Sprague-Dawley rat liver S9 fraction after by SOS/umu assay relative to control; format: toxicity, organism-based; conditions: salmonella enterica subsp. enterica serovar typhimurium, read-out: Survival
[26] = Selectivity index, ratio of CC50 for human HepG2A16 cells by MTT assay to IC50 for multidrug-resistant Plasmodium falciparum FCR-3; format: toxicity; conditions: HepG2A16 cells, read-out: Ratio CC50/IC50
Summary of the method: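 HepG2-A16 human hepatoma cells were tested by MTT viability assay to give CC50. Blood-stage activity was measured against the multidrug-resistant P. falciparum FCR-3 strain by [3H]-hypoxanthine incorporation to give IC50. SI = CC50 HepG2 / FCR-3 IC50.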

Plasmodium falciparum [27] = test: Antiplasmodial activity against multidrug-resistant Plasmodium falciparum FCR-3 by [3H]-hypoxanthine incorporation assay; format: functional, organism-based, FCR-3/Gambia; conditions: Plasmodium falciparum, FCR-3/Gambia; summary of the method: as §1
[28] = Genotoxicity in Salmonella typhimurium TA1535 harboring pSK1002 assessed as survival at 0.001 mg/ml in absence of Sprague-Dawley rat liver S9 fraction after by SOS/umu assay relative to control; format: toxicity, organism-based; conditions: salmonella enterica subsp. enterica serovar typhimurium, read-out: Survival
[29] = Genotoxicity in Salmonella typhimurium TA1535 harboring pSK1002 assessed as survival at 0.0005 mg/ml in absence of Sprague-Dawley rat liver S9 fraction after by SOS/umu assay relative to control; format: toxicity, organism-based; conditions: salmonella enterica subsp. enterica serovar typhimurium, read-out: Survival
[30] = Genotoxicity in Salmonella typhimurium TA1535 harboring pSK1002 assessed as survival at 0.0002 mg/ml in absence of Sprague-Dawley rat liver S9 fraction after by SOS/umu assay relative to control; format: toxicity, organism-based; conditions: salmonella enterica subsp. enterica serovar typhimurium, read-out: Survival
[31] = Genotoxicity in Salmonella typhimurium TA1535 harboring pSK1002 assessed as umu gene induction at 0.008 mg/ml in presence of Sprague-Dawley rat liver S9 fraction after by SOS/umu assay relative to control; format: toxicity, organism-based; conditions: salmonella enterica subsp. enterica serovar typhimurium, read-out: FC
[32] = Genotoxicity in Salmonella typhimurium TA1535 harboring pSK1002 assessed as umu gene induction at 0.016 mg/ml in presence of Sprague-Dawley rat liver S9 fraction after by SOS/umu assay relative to control; format: toxicity, organism-based; conditions: salmonella enterica subsp. enterica serovar typhimurium, read-out: FC
[33] = Genotoxicity in Salmonella typhimurium TA1535 harboring pSK1002 assessed as umu gene induction at 0.0002 mg/ml in presence of Sprague-Dawley rat liver S9 fraction after by SOS/umu assay relative to control; format: toxicity, organism-based; conditions: salmonella enterica subsp. enterica serovar typhimurium, read-out: FC
Plasmodium berghei [34] = test: Antiplasmodial activity against Plasmodium berghei ANKA infected in mouse assessed as mouse survival time at 50 mg/kg/day, po for 4 consecutive days starting from 2 hrs post infection by MSF assay; format: functional
Summary of the method: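 Swiss male mice (20 ± 2 g) infected i.p. with 10^7 P. berghei ANKA parasitized cells in 0.1 mL 0.9% saline (day 0). Oral dosing began 2 h post-infection and continued daily on days 0–3, five mice per batch. Test drugs were given at 50 mg/kg/day in water:DMSO and chloroquine diphosphate at 3 mg/kg/day; a vehicle control was included. Survival was checked daily, and parasitemia was read on day 4 by modified MSF assay.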

Plasmodium berghei [35] = test: Antiplasmodial activity against Plasmodium berghei ANKA infected in mouse assessed as inhibition of parasitemia at 50 mg/kg/day, po for 4 consecutive days starting from 2 hrs post infection by MSF assay relative to control; format: functional
Summary of the method: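 Swiss male mice (20 ± 2 g) infected ip with 10^7 P. berghei ANKA parasitized cells (day 0). Five per group dosed orally 2 h after infection and daily on days 0–3. Test compounds at 50 mg/kg/day in water:DMSO; chloroquine diphosphate at 3 mg/kg/day; vehicle controls. Parasitemia measured on day 4 by MSF assay; survival checked daily.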

SMILES	fold induction at 0.0005 mg/ml [1]	fold induction at 0.0002 mg/ml [2]	viability at 0.002 mg/ml [3]	viability at 0.004 mg/ml [4]	fold induction at 0.001 mg/ml [5]	viability at 0.002 mg/ml [7]	fold induction at 0.004 mg/ml [11]	solubility [12]	viability at 0.0005 mg/ml [14]	fold induction at 0.002 mg/ml [15]	viability at 0.001 mg/ml [16]	fold induction at 0.001 mg/ml [17]	IC50 (Plasmodium falciparum [18])	viability at 0.004 mg/ml [19]	CC50 [20]	fold induction at 0.004 mg/ml [21]	fold induction at 0.0005 mg/ml [22]	fold induction at 0.002 mg/ml [24]	viability at 0.0002 mg/ml [25]	selectivity ratio [26]	other results
OC(CCN1CCN(C(c2ccccc2)c2ccccc2)CC1)c1ccc(Br)cc1 (stereo not given)	0.5	0.8	85.9%	87.2%	1	105%	1	Insoluble	104%	1.1	84.1%	0.7	52.2 µM	114%	351 µM	1	0.8	0.8	96.7%	114	fold induction at 0.016 mg/ml [6]: 0.8; fold induction at 0.008 mg/ml [8]: 1.1; viability at 0.008 mg/ml [9]: 116%; viability at 0.016 mg/ml [10]: 121%; viability at 0.008 mg/ml [13]: 98.1%; viability at 0.016 mg/ml [23]: 87.8%; IC50 (Plasmodium falciparum [27]): 3.09 µM; viability at 0.001 mg/ml [28]: 98.3%; viability at 0.0005 mg/ml [29]: 108%; viability at 0.0002 mg/ml [30]: 107%; fold induction at 0.008 mg/ml [31]: 0.9; fold induction at 0.016 mg/ml [32]: 1; fold induction at 0.0002 mg/ml [33]: 1
OC(CCN1CCN(C(c2ccccc2)c2ccccc2)CC1)c1ccc(F)cc1 (stereo not given)	1.1	1.1	89.6%	87%	1	95.9%	1	Insoluble	86.4%	1.5	95.7%	1	1.08 µM	97.8%	252 µM	1	1	1.1	101%	406	MSD (Plasmodium berghei [34]): 8 days; inhibition (Plasmodium berghei [35]): inactive; IC50 (Plasmodium falciparum [27]): 0.62 µM; viability at 0.001 mg/ml [28]: 94.9%; viability at 0.0005 mg/ml [29]: 100%; viability at 0.0002 mg/ml [30]: 102%; fold induction at 0.0002 mg/ml [33]: 1
